Laboratory results published in ChEMBL document CHEMBL4400582, “Identification of Imidazo[1,2-b]pyridazine Derivatives as Potent, Selective, and Orally Active Tyk2 JH2 Inhibitors” (ACS Med Chem Lett, 2019).
Converted amounts (≈) assume the structure as drawn. The source made the active and inactive calls. No cut-off for these calls is given here.

Assays:
[1] = biological target: T1, Non-receptor tyrosine-protein kinase TYK2 (Homo sapiens, UniProt P29597); assay: Inhibition of TYK2 JH2 domain in human whole blood assessed as decrease in IFNalpha/IL2-induced STAT phosphorylation preincubated for 1 hr followed by IFNalpha/IL2 stimulation and measured after 15 mins by fluorescence assay; format: tissue-based
[2] = biological target: T1, Non-receptor tyrosine-protein kinase TYK2; assay: Inhibition of TYK2 JH2 domain in IFNalpha/IL23-stimulated human Kit225 cells by luciferase reporter assay
[3] = biological target: T1, Non-receptor tyrosine-protein kinase TYK2; assay: Inhibition of fluorescein-labeled kinase tracer binding to His-TVMV-fused TYK2 JH2 domain (575 to 869 residues) (unknown origin) measured after 90 mins by HTRF assay
[4] = Stability in human liver microsomes assessed as parent compound remaining; format: ADME, Microsome
In short: (§1)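 Compound was incubated 10 min with human, rat or mouse liver microsomes. Parent remaining is reported as percent.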

[5] = Stability in mouse liver microsomes assessed as parent compound remaining; format: ADME, Microsome; in short: as §1
[6] = Stability in rat liver microsomes assessed as parent compound remaining; format: ADME, Microsome; in short: as §1
[7] = Permeability of the compound in human Caco2 cells; format: ADME, cell-based; details: Caco-2, read-out: permeability
[8] = Aqueous solubility of the compound at pH 6.5; format: physicochemical; details: buffer
[9] = Aqueous solubility of the compound at pH 1; format: physicochemical; details: buffer
[10] = Cmax in rat at 10 mg/kg, po; format: ADME, organism-based; parameters: dose 10 mg/kg, route oral; details: in vivo
In short: (§2)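 Oral PK in the listed species. Vehicle 5:5:90 TPGS/EtOH/PEG300. An IV arm was dosed at 2 mg/kg.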

[11] = Clearance in mouse at 2 mg/kg, iv; details: in vivo
[12] = Oral bioavailability in cynomolgus monkey at 10 mg/kg; format: ADME, organism-based, Macaca fascicularis; details: in vivo; in short: as §2
[13] = AUC (0 to 24 hrs) in mouse at 10 mg/kg, po; format: ADME, organism-based; parameters: time < 24 hr, dose 10 mg/kg, route oral; details: in vivo; in short: as §2
[14] = Clearance in rat at 10 mg/kg, po; format: ADME, organism-based; details: in vivo; in short: as §2
[15] = Oral bioavailability in mouse at 10 mg/kg; format: ADME, organism-based; details: in vivo; in short: as §2
Rattus norvegicus [16] = assay: Inhibition of IL12/IL18-induced IFNgamma production in Lewis rat at 1 mg/kg, po pretreated for 1 hr followed by IL12 stimulation for 1 hr and subsequent IL18 addition and measured after 3 hrs by ELISA relative to control; format: functional
In short: (§3)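 Rats were dosed in 5:5:90 TPGS/EtOH/PEG300, challenged with IL-12 1 h later and with IL-18 a further hour later. Plasma was collected 5 h after dosing for IFNγ levels. Inhibition is relative to vehicle.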

Rattus norvegicus [17] = assay: Antiarthritic activity in incomplete Freund's adjuvant-induced Lewis rat arthritis model assessed as reduction in paw volume at 5 to 10 mg/kg, po bid for 20 days by plethysmometric method; format: functional, organism-based
In short: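 Rat adjuvant arthritis. Adjuvant was given on day zero. Compound was dosed twice daily from day 0 to day 20 in 5:5:90 TPGS/EtOH/PEG300. Paw volume was measured periodically.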

[18] = Cmax in cynomolgus monkey at 10 mg/kg, po; format: ADME, organism-based, Macaca fascicularis; parameters: dose 10 mg/kg, route oral; details: in vivo; in short: as §2
Rattus norvegicus [19] = assay: Inhibition of IL12/IL18-induced IFNgamma production in Lewis rat at 10 mg/kg, po pretreated for 1 hr followed by IL12 stimulation for 1 hr and subsequent IL18 addition and measured after 3 hrs by ELISA relative to control; format: functional; in short: as §3
Rattus norvegicus [20] = assay: Inhibition of IL12/IL18-induced IFNgamma production in po dosed Lewis rat pretreated for 1 hr followed by IL12 stimulation for 1 hr and subsequent IL18 addition and measured after 3 hrs by ELISA; format: functional, organism-based; in short: as §3
[21] = AUC (0 to 24 hrs) in dog at 10 mg/kg, po; format: ADME, organism-based, Canis lupus familiaris; parameters: time < 24 hr, dose 10 mg/kg, route oral; details: in vivo; in short: as §2
[22] = Cmax in dog at 10 mg/kg, po; format: ADME, organism-based, Canis lupus familiaris; parameters: dose 10 mg/kg, route oral; details: in vivo; in short: as §2
[23] = AUC (0 to 24 hrs) in cynomolgus monkey at 10 mg/kg, po; format: ADME, organism-based, Macaca fascicularis; parameters: time < 24 hr, dose 10 mg/kg, route oral; details: in vivo; in short: as §2
[24] = Cmax in mouse at 10 mg/kg, po; format: ADME, organism-based; parameters: dose 10 mg/kg, route oral; details: in vivo; in short: as §2
[25] = Oral bioavailability in dog at 10 mg/kg; format: ADME, organism-based, Canis lupus familiaris; details: in vivo; in short: as §2
[26] = Clearance in dog at 10 mg/kg, po; format: ADME, organism-based, Canis lupus familiaris; details: in vivo; in short: as §2
[27] = AUC (0 to 24 hrs) in rat at 10 mg/kg, po; format: ADME, organism-based; parameters: time < 24 hr, dose 10 mg/kg, route oral; details: in vivo; in short: as §2
[28] = Oral bioavailability in rat at 10 mg/kg; format: ADME, organism-based; details: in vivo; in short: as §2
[29] = Clearance in cynomolgus monkey at 10 mg/kg, po; format: ADME, organism-based, Macaca fascicularis; details: in vivo; in short: as §2

T1 sequence (P29597 whole entry, the tested form may be a part): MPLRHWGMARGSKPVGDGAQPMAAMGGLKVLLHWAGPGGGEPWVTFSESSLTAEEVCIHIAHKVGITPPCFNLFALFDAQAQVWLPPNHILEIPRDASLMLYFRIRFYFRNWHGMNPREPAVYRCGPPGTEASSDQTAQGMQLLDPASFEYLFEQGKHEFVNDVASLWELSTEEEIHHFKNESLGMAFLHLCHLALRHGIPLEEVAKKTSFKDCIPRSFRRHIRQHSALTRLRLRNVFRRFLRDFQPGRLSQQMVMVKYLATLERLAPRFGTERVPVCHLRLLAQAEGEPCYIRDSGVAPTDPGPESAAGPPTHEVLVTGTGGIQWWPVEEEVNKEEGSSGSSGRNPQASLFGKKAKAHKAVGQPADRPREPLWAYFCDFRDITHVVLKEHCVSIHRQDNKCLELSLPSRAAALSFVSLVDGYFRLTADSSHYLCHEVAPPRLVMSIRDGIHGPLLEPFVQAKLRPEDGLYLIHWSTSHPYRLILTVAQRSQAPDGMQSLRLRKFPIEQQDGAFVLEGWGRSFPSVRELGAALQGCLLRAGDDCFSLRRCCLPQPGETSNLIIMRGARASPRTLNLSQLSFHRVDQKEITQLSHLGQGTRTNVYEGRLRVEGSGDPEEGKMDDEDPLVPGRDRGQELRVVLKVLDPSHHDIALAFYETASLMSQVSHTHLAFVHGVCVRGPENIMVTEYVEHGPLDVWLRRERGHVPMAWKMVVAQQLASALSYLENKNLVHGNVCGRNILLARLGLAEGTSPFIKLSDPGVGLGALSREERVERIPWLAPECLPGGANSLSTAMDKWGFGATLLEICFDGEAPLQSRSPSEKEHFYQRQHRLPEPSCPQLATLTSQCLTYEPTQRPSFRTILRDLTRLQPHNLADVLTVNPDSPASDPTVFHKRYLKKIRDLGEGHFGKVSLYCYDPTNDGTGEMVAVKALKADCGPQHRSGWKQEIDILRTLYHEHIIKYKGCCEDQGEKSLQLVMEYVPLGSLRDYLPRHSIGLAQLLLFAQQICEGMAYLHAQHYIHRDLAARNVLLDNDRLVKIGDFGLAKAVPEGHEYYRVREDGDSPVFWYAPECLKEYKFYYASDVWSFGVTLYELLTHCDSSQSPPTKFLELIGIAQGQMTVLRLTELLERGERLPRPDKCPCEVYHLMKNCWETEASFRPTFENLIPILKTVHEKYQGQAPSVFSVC

SMILES	IC50 [1]	IC50 [2] [nM]	Ki [3] [nM]	further results
CNc1cc(Nc2cccn(-c3ncc(F)cn3)c2=O)nn2c(C(=O)NC3CC3)cnc12	464 nM	235	0.38	–
CNc1cc(Nc2cccn(-c3ccccn3)c2=O)nn2c(C(=O)NC(C)C)cnc12	750 nM	153	0.13	–
CNc1cc(Nc2cccn(-c3cc(C)n(C)n3)c2=O)nn2c(C(=O)N[C@@H]3C[C@@H]3F)cnc12	90 nM	22	0.015	–
CNc1cc(Nc2cccn(-c3ncccc3F)c2=O)nn2c(C(=O)NC3CC3)cnc12	313 nM	61	0.12	Papp [7]: 5.9 ×10⁻⁶ cm/s
CNc1cc(Nc2cccn(-c3ccccn3)c2=O)nn2c(C(=O)NCC(C)(C)CO)cnc12	285 nM	84	0.29	–
CNc1cc(Nc2cccn(-c3cccc(F)n3)c2=O)nn2c(C(=O)N[C@@H]3C[C@@H]3F)cnc12	136 nM	12	0.024	–
CNc1cc(Nc2cccn(-c3ccccn3)c2=O)nn2c(C(=O)NC3CCC3)cnc12	384 nM	60	0.26	–
CNc1cc(Nc2cccn(-c3ccc(C#N)cc3)c2=O)nn2c(C(=O)NC3CC3)cnc12	268 nM	90	0.2	solubility [8]: < 1 µg/mL; Stability [4]: 92%; Stability [5]: 71%; Stability [6]: 77%; solubility [9]: 2 µg/mL (≈ 4.54 µM)
CNc1cc(Nc2cccn(-c3ccccn3)c2=O)nn2c(C(=O)N[C@@H]3C[C@@H]3F)cnc12	–	–	–	Cmax [10]: 9.4 µM; clearance [11]: 16 mL/min/kg; bioavailability [12]: 46%; AUC(0-t) at 24 h [13]: 19 µM·h; CL/F [14]: 7.8 mL/min/kg; bioavailability [15]: 86%; inhibition in vivo at 1 mg/kg (Rattus norvegicus [16]): 45%; Activity (Rattus norvegicus [17]): Active; Cmax [18]: 1.8 µM; inhibition in vivo at 10 mg/kg (Rattus norvegicus [19]): 77%; inhibition (Rattus norvegicus [20]): Dose-dependent effect; AUC(0-t) at 24 h [21]: 8 µM·h; Cmax [22]: 0.93 µM; AUC(0-t) at 24 h [23]: 11 µM·h; Cmax [24]: 15 µM; bioavailability [25]: 50%; CL/F [26]: 25 mL/min/kg; AUC(0-t) at 24 h [27]: 57 µM·h; bioavailability [28]: 114%; CL/F [29]: 17 mL/min/kg
CNc1cc(Nc2cccn(-c3ccc(F)cn3)c2=O)nn2c(C(=O)N[C@@H]3C[C@@H]3F)cnc12	85 nM	26	0.035	–
CNc1cc(Nc2cccn(-c3ccc(C(C)(C)O)cc3)c2=O)nn2c(C(=O)NC3CC3)cnc12	811 nM	111	0.07	–
CNc1cc(Nc2cccn(-c3ccc(C)nn3)c2=O)nn2c(C(=O)N[C@@H]3C[C@@H]3F)cnc12	63 nM	41	0.018	–

The next lines start with results.

IC50 [1]	IC50 [2] [nM]	Ki [3] [nM]	SMILES	further results
Nd(Insoluble)	614	0.74	CNc1cc(Nc2cccn(C)c2=O)nn2c(C(=O)NC3CC3)cnc12	Stability [4]: 56%; Stability [5]: 10%; Stability [6]: 63%
340 nM	135	0.48	CNc1cc(Nc2cccn(-c3cc(C)n(C)n3)c2=O)nn2c(C(=O)NC3CC3)cnc12	Papp [7]: 14.2 ×10⁻⁶ cm/s
817 nM	131	0.33	CNc1cc(Nc2cccn(C3CC3)c2=O)nn2c(C(=O)NC3CC3)cnc12	Stability [4]: 88%; Stability [5]: 39%; Stability [6]: 71%
247 nM	147	0.091	CNc1cc(Nc2cccn(-c3ccc(C)nn3)c2=O)nn2c(C(=O)NC3CC3)cnc12	–
346 nM	148	0.29	CNc1cc(Nc2cccn(-c3ccncc3)c2=O)nn2c(C(=O)NC3CC3)cnc12	Papp [7]: 3.8 ×10⁻⁶ cm/s
382 to 398 nM	94	0.34	CNc1cc(Nc2cccn(-c3ccccn3)c2=O)nn2c(C(=O)NC3CC3)cnc12	Papp [7]: 16.9 ×10⁻⁶ cm/s
236 nM	99	0.15	CNc1cc(Nc2cccn(-c3ccc(F)cn3)c2=O)nn2c(C(=O)NC3CC3)cnc12	–
371 nM	70	0.22	CNc1cc(Nc2cccn(-c3cccc(F)n3)c2=O)nn2c(C(=O)NC3CC3)cnc12	–
